Screening results: PubChem, Broad Institute
KDM4C inh = inhibitors of human demethylase GASC-1 KDM4C | Q9H3R0 | GST-KDM4C 2-372, H3K9me3 peptide, LANCE TR-FRET | inhibition, % at 12.5 µM | 0.15% of 96,000 active | AID 720574;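 active means mean replicate inhibition above about 25%, with at least 55% of replicates also reaching it, limit read from the data, passing the limit was not always enough; inconclusive means only one of those two conditions met; inactive means neither condition met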
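Material: GST-tagged GASC-1 (JMJD2C) catalytic fragment, aa 2-372. Input: enzyme final amount 10 nM. Medium: HEPES buffer, pH 7.5, plus ascorbate. Reagent: H3K9me3 peptide substrate, Fe(II), 2-oxoglutarate. Doses: single dose. Times: reaction 30 min RT, detection step 1 h RT. Measured by: LANCE TR-FRET. Evaluation: Fall in 671/618 emission ratio as inhibition.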
Pf Dd2 inh = inhibitors of Plasmodium falciparum Dd2 growth | P. falciparum Dd2 growth, SYBR Green, 72 h; active compounds read low | activity change, % at 10 µM | 2.3% of 94,000 active; in the data active means activity change below about -80%; inconclusive means no clear call, values can overlap the other calls
IDH1 mut inh = blocks human IDH1 R132H reductase activity. 0.18% of 70,000 active. diaphorase/resazurin fluorescence, 60 min. O75874. inhibition, % at 10 µM; in the data active means inhibition above about 34%; inconclusive means no clear call, values can overlap the other calls; inactive means below about 11%;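 further: 0% = DMSO and 100% = no enzyme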
Target sequence (O75874 whole entry R132H): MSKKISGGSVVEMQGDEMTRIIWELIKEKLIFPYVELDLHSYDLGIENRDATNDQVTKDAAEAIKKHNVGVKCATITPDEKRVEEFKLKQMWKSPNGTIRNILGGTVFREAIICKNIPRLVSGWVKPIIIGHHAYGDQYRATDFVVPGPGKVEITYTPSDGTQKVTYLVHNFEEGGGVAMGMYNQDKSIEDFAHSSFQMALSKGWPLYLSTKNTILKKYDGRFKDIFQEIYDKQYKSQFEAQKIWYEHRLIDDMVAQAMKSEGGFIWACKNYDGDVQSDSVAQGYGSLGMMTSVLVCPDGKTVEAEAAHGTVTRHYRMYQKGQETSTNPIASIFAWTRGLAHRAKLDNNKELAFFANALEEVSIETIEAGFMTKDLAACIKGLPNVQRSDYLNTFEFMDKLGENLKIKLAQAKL
T cruzi growth-1 = blocks T. cruzi growth in NIH3T3 culture. T. cruzi beta-gal in NIH3T3, GalScreen luminescence, 90 h. inhibition, % at 8.34 µM. 5.9% of 77,000 active;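 active means mean inhibition above about 93%, with at least 55% of replicates each passing it, limit read from the data, passing the limit was not always enough; inconclusive means only one of those two conditions holds; inactive means neither condition holds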
T cruzi growth-2 = blocks T. cruzi growth in NIH3T3 host cells; inhibition, % at 8.35 µM; 72% of 5,600 active; T. cruzi beta-gal in NIH3T3, GalScreen luminescence, 90 h; shares compounds with T cruzi growth-1;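 active means mean replicate inhibition above about 95% and at least 55% of replicates individually reaching it, limit read from the data; inconclusive means only one of the two criteria is met; inactive means neither criterion is met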
T cruzi growth-3 = Trypanosoma cruzi proliferation inhibition | shares compounds with T cruzi growth-1 | T. cruzi beta-gal in NIH3T3, GalScreen luminescence, 90 h | inhibition, % at 2.09 µM | 21% of 5,600 active | AID 651740;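 active means mean inhibition above about 95%, with at least 55% of replicates also reaching it, limit read from the data; inconclusive means meets just one of the two conditions; inactive means meets neither condition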;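 further: plate controls were neutral control median for no effect and positive control median for full effect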
NIH3T3 tox = cytotoxicity in mouse NIH/3T3 fibroblasts | shares compounds with T cruzi growth-1 | NIH/3T3 viability, CellTiter-Glo ATP luminescence, 90 h | cytotoxicity (signal decrease), % at 8.35 µM | 14% of 5,600 active | AID 651742;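 active means mean signal decrease across replicates above about 35% based on untreated-well scatter, with enough replicates individually passing, limit read from the data; inconclusive means no rule stated though some were filed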;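 further: 0% = median of neutral control wells and 100% = median of positive control wells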
3T3 cytotox 2 = NIH/3T3 (mouse) viability loss. NIH/3T3 viability, CellTiter-Glo ATP luminescence, 90 h. AID 651744. shares compounds with T cruzi growth-1. inhibition, % at 24.9 µM. 56% of 5,600 active;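 active means mean loss of cell viability signal at or above a set limit, and enough replicates individually reaching it; inconclusive means meets only the mean limit or only the replicate share; inactive means meets neither condition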;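 further: 0% = median of neutral control wells and 100% = median of positive control wells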
Active calls of the source: *; u = inconclusive; x = no result given. Only some compounds are listed: those with a hit (about 5.8% of all), similar ones and a draw of the others.

SMILES | KDM4C inh | Pf Dd2 inh | IDH1 mut inh | T cruzi growth-1 | T cruzi growth-2 | T cruzi growth-3 | NIH3T3 tox | 3T3 cytotox 2
CCC(=O)N1CCCCN2[C@H](CO)[C@H](c3ccc(C#Cc4ccccc4F)cc3)[C@@H]2C1 | -3 | -13 | x | 120* | 99* | 88 | 69* | 58*
CN(C)C(=O)c1cccc(-c2ccc([C@@H]3[C@H](C#N)N(C(=O)C4CCC4)[C@H]3CO)cc2)c1 | -2 | 17 | x | 100* | 92 | 1 | 16 | 15
C[C@@H]1CCCCO[C@H](CN(C)S(=O)(=O)c2cccs2)[C@H](C)CN([C@@H](C)CO)C(=O)c2cc(NC(=O)Nc3ccccc3)ccc2O1 | -2 | x | x | 99* | 101* | 29 | 1 | 30*
COCC(=O)N1[C@@H](C#N)[C@@H](c2ccc(C#CCC3CCCC3)cc2)[C@@H]1CO | -1 | -21 | x | u | 99* | 90 | 17 | 103*
C[C@H](CO)N1C[C@H](C)[C@H](CN(C)Cc2cccnc2)Oc2cc(C#CCN(C)C)ccc2S1(=O)=O | 2 | -20 | 0 | 91* | 95* | 77 | 24 | u
Cc1c(C(=O)Nc2sc3c(c2C(=O)NC2CCS(=O)(=O)C2)CCC(C)C3)oc2ccc(Cl)cc12 (stereo unspecified) | x | x | 0 | x | x | x | x | x
C[C@H]1CN([C@@H](C)CO)C(=O)c2cc(C3=CCCCC3)cnc2O[C@@H]1CN(C)Cc1ccccc1C(=O)O | -1 | -7 | x | 108* | 23 | 6 | 9 | -24
CC(C)CC#Cc1ccc2c(c1)O[C@H](CN(C)S(=O)(=O)c1ccc(F)cc1)[C@@H](C)CN([C@H](C)CO)S2(=O)=O | 1 | -66 | 0 | x | x | x | x | x
C[C@@H]1CN([C@@H](C)CO)C(=O)Cc2cc(NC(=O)Nc3ccccc3)ccc2O[C@H]1CN(C)S(=O)(=O)c1ccc(F)cc1 | -1 | -70 | 0 | 3 | x | x | x | x
Cc1ccc(S(=O)(=O)N(C)C[C@@H]2Oc3cc(C#Cc4ccccc4)ccc3S(=O)(=O)N([C@H](C)CO)C[C@@H]2C)cc1 | -1 | -43 | 3 | x | x | x | x | x
CC(C)C#Cc1ccc2c(c1)O[C@H](CN(C)Cc1ccccn1)[C@@H](C)CN([C@@H](C)CO)S2(=O)=O | x | -60 | x | u | 107* | 79 | 0 | 78*
OC[C@H]1[C@H](c2ccc(C#CC3(O)CCCC3)cc2)[C@H]2CN(Cc3cccnc3)CCCCN21 | 0 | -4 | x | 85 | x | x | x | x
COCC(=O)N1[C@@H]2CN(C(=O)c3cccnc3)c3ccccc3[C@@H]2[C@@H]1CO | 3 | 8 | x | 0 | x | x | x | x
C[C@H](CO)N1C[C@H](C)[C@@H](CN(C)CC2CCCC2)Oc2ncc(C#CCc3ccccc3)cc2C1=O | 0 | -87* | -4 | 97* | 101* | 106* | u | 104*
COc1cccc(-c2ccc(C3[C@@H]4CN(C(=O)C5CCCCC5)C[C@H]3N4)cc2)c1 (stereo partly specified) | -3 | -9 | x | x | x | x | x | x
C[C@H](CO)N1C[C@H](C)[C@H](CN(C)Cc2ccc(Oc3ccccc3)cc2)Oc2cc(-c3ccncc3)ccc2S1(=O)=O | -1 | -75 | 5 | 124* | 101* | 104* | 64* | 64*
C[C@H](CO)N1C[C@H](C)[C@H](CN(C)Cc2ccc(C(F)(F)F)cc2)Oc2ccc(NS(=O)(=O)c3ccccc3)cc2C1=O | -1 | 0 | 0 | 104* | 76 | 70 | -9 | 11
COc1ccc(CN(C)C[C@H]2OCCCC[C@@H](C)Oc3ccc(NS(=O)(=O)c4ccc(Cl)cc4)cc3C(=O)N([C@@H](C)CO)C[C@@H]2C)cc1 | 4 | -72 | x | 30 | x | x | x | x
C[C@@H]1CN([C@@H](C)CO)C(=O)c2cc(NS(C)(=O)=O)ccc2O[C@@H]1CN(C)Cc1ccc(C(=O)O)cc1 | -1 | 20 | 0 | -179 | x | x | x | x
C[C@H](CO)N1C[C@H](C)[C@@H](CN(C)C)OCCCC[C@H](C)Oc2ccc(NC(=O)c3ccncc3)cc2C1=O | 0 | x | 2 | 3 | x | x | x | x
C[C@@H]1CN([C@@H](C)CO)S(=O)(=O)c2ccc(-c3ccncc3)cc2O[C@H]1CN(C)C(=O)Nc1ccc(F)cc1 | -3 | 4 | x | 102* | 101* | 86 | -11 | 64*
C[C@H](CO)N1C[C@H](C)[C@H](CN(C)C(=O)Nc2cc(F)ccc2F)Oc2cc(C#CC3CCCC3)ccc2S1(=O)=O | -1 | -39 | 0 | x | x | x | x | x
C[C@@H]1CN([C@@H](C)CO)C(=O)c2cc(NC(=O)Nc3ccc(C(F)(F)F)cc3)ccc2O[C@@H](C)CCCCO[C@H]1CN(C)CC1CCCCC1 | x | -60 | x | 88 | x | x | x | x
CN(C)C(=O)c1ccc(-c2ccc3c(c2)[C@@H]2[C@@H](CCN2C(=O)c2ccc4c(c2)OCO4)[C@H](CO)N3)cc1 | 2 | -9 | x | u | 104* | 77 | -26 | -6
N#C[C@H]1[C@H](c2ccccc2C2=CCCC2)[C@@H](CO)N1C(=O)Cc1ccncc1 | 0 | 22 | x | x | x | x | x | x
SMILES | KDM4C inh | Pf Dd2 inh | IDH1 mut inh | T cruzi growth-1 | T cruzi growth-2 | T cruzi growth-3 | NIH3T3 tox | 3T3 cytotox 2
N#C[C@@H]1[C@@H](c2ccc(-c3cccc(F)c3)cc2)[C@@H](CO)N1c1nc(-c2ccccc2)cs1 | -2 | -51 | x | 99* | 110* | 99* | 29 | 16
CO[C@@H]1CN(C)C(=O)c2ccc(NC(=O)c3ccc(F)cc3)cc2OC[C@@H](C)N(C(=O)CC2CC2)C[C@@H]1C | -2 | -48 | x | x | x | x | x | x
COc1ccc(NC(=O)N2CC(=O)N3[C@H](C2)[C@H](c2ccc(-c4ccc(C)cc4)cc2)[C@@H]3CO)cc1 | 0 | -14 | x | x | x | x | x | x
CN(C)C(=O)c1ccc(-c2ccc3c(c2)[C@@H]2[C@@H](CCN2C(=O)C2CCOCC2)[C@@H](CO)N3C)cc1 | 2 | 1 | x | 102* | 107* | 55 | -7 | 11
C[C@@H]1CN([C@H](C)CO)S(=O)(=O)c2ccc(-c3ccccc3)cc2O[C@H]1CN(C)S(=O)(=O)c1ccccc1F | 0 | -66 | 0 | 112* | u | 89 | 64* | 37*
C[C@@H]1CCCCO[C@H](CN(C)C(=O)Nc2ccc(F)cc2)[C@H](C)CN([C@H](C)CO)C(=O)c2cc(NC(=O)CCC(F)(F)F)ccc2O1 | 0 | -72 | x | 98* | 85 | 72 | 11 | 32*
COc1ccc(CN(C)C[C@H]2Oc3ccc(NS(=O)(=O)c4c(C)noc4C)cc3CC(=O)N([C@H](C)CO)C[C@@H]2C)cc1 | 1 | -28 | 3 | 106* | 83 | 50 | 2 | 15
